Experimental data reported in ChEMBL document CHEMBL2321843, “Opioid peptidomimetics: leads for the design of bioavailable mixed efficacy μ opioid receptor (MOR) agonist/δ opioid receptor (DOR) antagonist ligands” (J Med Chem, 2013).
pEC50, pKi: −log10 of the molar value. Active and inactive are the calls of the source.

How the values were obtained:
[1] = molecular target: T1, Kappa-type opioid receptor (Homo sapiens, UniProt P41145); assay type: functional, cell-based, CHO; conditions: for EC50: cho
T1 sequence (P41145 whole entry): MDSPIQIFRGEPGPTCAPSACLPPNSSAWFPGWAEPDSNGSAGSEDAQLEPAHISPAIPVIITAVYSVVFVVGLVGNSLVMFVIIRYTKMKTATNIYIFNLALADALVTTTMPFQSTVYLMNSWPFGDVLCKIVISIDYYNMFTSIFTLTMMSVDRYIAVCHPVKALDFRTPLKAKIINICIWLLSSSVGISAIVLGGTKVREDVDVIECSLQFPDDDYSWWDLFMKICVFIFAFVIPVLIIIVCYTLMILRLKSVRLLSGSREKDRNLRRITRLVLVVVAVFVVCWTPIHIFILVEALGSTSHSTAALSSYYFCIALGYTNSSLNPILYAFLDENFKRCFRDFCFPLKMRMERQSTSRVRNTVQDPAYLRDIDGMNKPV

[2] = molecular target: Mu-type opioid receptor (Rattus norvegicus) (UniProt P33535); test: Agonist activity at rat MOR expressed in rat C6 cells assessed as stimulation of [35S]GTPgammaS binding at 10 uM after 1 hr by liquid scintillation counting analysis relative to DAMGO; assay type: functional, cell-based
Sequence of Mu-type opioid receptor (Rattus norvegicus) (P33535 whole entry): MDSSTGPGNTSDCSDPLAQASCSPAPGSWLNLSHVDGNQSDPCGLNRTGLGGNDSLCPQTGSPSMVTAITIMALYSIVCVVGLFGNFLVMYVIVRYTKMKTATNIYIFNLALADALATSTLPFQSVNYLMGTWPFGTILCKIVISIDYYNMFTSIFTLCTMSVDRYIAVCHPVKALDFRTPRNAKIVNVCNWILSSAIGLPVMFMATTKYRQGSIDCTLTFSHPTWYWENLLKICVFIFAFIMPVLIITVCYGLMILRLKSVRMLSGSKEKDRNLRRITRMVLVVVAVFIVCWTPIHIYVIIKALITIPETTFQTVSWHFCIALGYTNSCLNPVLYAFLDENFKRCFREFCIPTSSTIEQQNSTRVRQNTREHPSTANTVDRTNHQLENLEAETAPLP

[3] = molecular target: Delta-type opioid receptor (Rattus norvegicus) (UniProt P33533); conditions: C6
Sequence of Delta-type opioid receptor (Rattus norvegicus) (P33533 whole entry): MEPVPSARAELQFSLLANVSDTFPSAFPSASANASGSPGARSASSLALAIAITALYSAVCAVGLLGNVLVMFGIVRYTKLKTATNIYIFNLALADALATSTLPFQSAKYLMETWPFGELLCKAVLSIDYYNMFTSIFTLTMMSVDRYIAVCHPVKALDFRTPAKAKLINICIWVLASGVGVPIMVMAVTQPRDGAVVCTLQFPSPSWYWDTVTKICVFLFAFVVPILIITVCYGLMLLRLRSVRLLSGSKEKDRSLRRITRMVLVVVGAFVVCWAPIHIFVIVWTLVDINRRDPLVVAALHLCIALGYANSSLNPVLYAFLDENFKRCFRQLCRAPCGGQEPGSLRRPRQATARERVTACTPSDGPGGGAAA

[4] = molecular target: T2, Delta-type opioid receptor (Rattus norvegicus, UniProt P33533); test: Displacement of [3H]diprenorphine from rat DOR expressed in rat C6 cells after 1 hr by liquid scintillation counting analysis; assay type: cell-based
T2 sequence (P33533 whole entry): as above

[5] = molecular target: T2, Delta-type opioid receptor; test: Agonist activity at rat DOR expressed in rat C6 cells assessed as stimulation of [35S]GTPgammaS binding after 1 hr by liquid scintillation counting analysis; assay type: functional, cell-based
[6] = molecular target: T1, Kappa-type opioid receptor; assay type: cell-based, CHO
[7] = molecular target: Delta-type opioid receptor (Rattus norvegicus) (UniProt P33533); test: Agonist activity at rat DOR expressed in rat C6 cells assessed as stimulation of [35S]GTPgammaS binding at 10 uM after 1 hr by liquid scintillation counting analysis relative to DPDPE; assay type: functional, cell-based
[8] = molecular target: T3, Mu-type opioid receptor (Rattus norvegicus, UniProt P33535); test: Displacement of [3H]diprenorphine from rat MOR expressed in rat C6 cells after 1 hr by liquid scintillation counting analysis; assay type: cell-based
T3 sequence (P33535 whole entry): as the sequence (P33535 whole entry) above

[9] = molecular target: T1, Kappa-type opioid receptor; conditions: CHO, 10 uM
[10] = molecular target: T3, Mu-type opioid receptor; test: Agonist activity at rat MOR expressed in rat C6 cells assessed as stimulation of [35S]GTPgammaS binding after 1 hr by liquid scintillation counting analysis; assay type: functional, cell-based
[11] = test system: Mus musculus; test: Antinociceptive activity in C57BL/6 mouse assessed as increase in duration of maximal activity at 10 mg/kg, ip by warm water tail withdrawal assay; assay type: functional, organism-based; design: dose 10 mg/kg
How it was run: (§1)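 Male C57BL/6 mice given a single ip dose of 10 mg/kg. Tail-withdrawal latency (50 °C water, 20 s cutoff) measured at varying times after dosing to build a time course.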

[12] = test system: Mus musculus; test: Antinociceptive activity in C57BL/6 mouse assessed as duration of maximal activity at 10 mg/kg, ip by warm water tail withdrawal assay; assay type: functional; conditions: route intraperitoneal
How it was run: as §1

[13] = test system: Mus musculus; test: Antinociceptive activity in C57BL/6 mouse assessed as tail withdrawal latency at 3.2 to 32 mg/kg, ip after 30 mins by warm water tail withdrawal assay in presence of opioid antagonist naltrexone; assay type: functional, organism-based
How it was run: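 Male C57BL/6 mice pretreated ip with naltrexone 1 mg/kg, 30 min before testing. Cumulative ip dosing to totals of 3.2, 10 and 32 mg/kg at 30 min intervals, with latency read 30 min after each injection. Tail tip immersed in 50 °C water, 20 s cutoff.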

[14] = test system: Mus musculus; test: Antinociceptive activity in ip dosed C57BL/6 mouse assessed as tail withdrawal latency after 30 mins by warm water tail withdrawal assay; assay type: functional

SMILES	EC50 [1]	Emax [2] [%]	pKi [4]	EC50 [5]	pKi [6]	other results
Cc1cc(O)cc(C)c1C[C@H](N)C(=O)N[C@@H]1CCNc2ccc(Cc3ccc4ccccc4c3)cc21	Not Active	96	8.00	Not Active	7.27	Ke [3]: 34.3 nM
Cc1cc(O)cc(C)c1C[C@H](N)C(=O)N[C@@H]1CCNc2ccc(Cc3cccc4ccccc34)cc21	Not Active	93	–	–	–	Emax [7]: 15%
Cc1cc(O)cc(C)c1C[C@H](N)C(=O)N[C@@H]1CCNc2ccc(CCc3ccccc3)cc21	Not Active	45	–	Not Active	–	–
Cc1cc(O)cc(C)c1C[C@H](N)C(=O)N[C@@H]1CCNc2ccc(CC3Cc4ccccc4C3)cc21	–	86	8.39	Not Active	8.92	pKi [8]: 9.80; Emax [9]: 38%; pEC50 ([1]; read-out: EC50): 7.17; pEC50 [10]: 9.62
CN1CC[C@]23c4c5ccc(O)c4O[C@H]2[C@@H](O)C=C[C@H]3[C@H]1C5	–	–	–	–	–	Activity [11]: Active
Cc1cc(O)cc(C)c1C[C@H](N)C(=O)N[C@@H]1CCNc2ccc(Cc3ccccc3)cc21	–	–	–	–	–	Time [12]: 60 min; Activity [13]: inactive; Activity [14]: Dose-dependent effect; ED50 ([14]; C57BL/6, Tail, 0.5 h): 3 mg/kg
